# Measured values gathered from unrelated publications.
# Compare with care: the assays were run in different laboratories.
Compound,target or system,test,test system,setting,endpoint,value
COC(=O)c1cc(-c2cccc(NC(=O)Nc3ccc(C(F)(F)F)cc3)c2)on1,Klebsiella pneumoniae,"microbial growth, broth dilution",BAA1705,,MIC,> 64 µg/mL
COc1c2c(cc3c1OCO3)[C@]13C=C[C@H](OC)C[C@@H]1[N@](C2)C[C@H]3OC(=O)c1ccc2ccccc2c1,A2780,"cell growth or viability, WST-1",,,IC50,> 10 µM
O=C(N/N=C1\C(=O)N(Cc2ccccc2)c2ccc(Cl)cc21)c1cc2ccccc2[nH]1,HT-29,cell growth or viability,,30 µM,inhibition,94.3%
CC(C)C(C)CCCCCCCCCCCc1cc(O)cc(O)c1 (stereo not drawn),Streptococcus pneumoniae,microbial growth,,,IC50,47.5 µM
CO[C@H]1/C=C/O[C@@]2(C)Oc3c(C)c(O)c4c(O)c(c(/C=N/N5CCN(C)CC5)c(O)c4c3C2=O)NC(=O)/C(C)=C\C=C\[C@H](C)[C@H](O)[C@@H](C)[C@@H](O)[C@@H](C)[C@H](OC(C)=O)[C@@H]1C,Mycobacterium tuberculosis variant bovis BCG,microbial growth,BCG,7 days,MIC,0.1 µg/mL
COC(=O)c1cc(-c2cccc(NC(=O)Nc3c(C)cccc3C)c2)on1,Klebsiella pneumoniae,"microbial growth, broth dilution",BAA1705,,MIC,> 64 µg/mL
CCCCCCCCCCCCCCCCCCCCc1cc(O)cc(O)c1,Streptococcus pneumoniae,microbial growth,,,IC50,> 200 µM
N#CCc1c[nH]c2ccccc12,Cryptosporidium parvum,parasite growth,HCT-8,"24 h, intracellular",EC90,1230 µM
COC(=O)c1cc(-c2cccc(NC(=S)Nc3ccccc3Cl)c2)on1,Klebsiella pneumoniae,"microbial growth, broth dilution",BAA1705,,MIC,> 64 µg/mL
CC(C)CCCCCCCCCCCCc1cc(O)cc(O)c1,Streptococcus pneumoniae,microbial growth,,,IC50,77.3 µM
O=C(N/N=C1\C(=O)N(Cc2ccccc2)c2ccccc21)c1cc2ccccc2[nH]1,HT-29,cell growth or viability,,,IC50,6.19 µM
CCOC(=O)c1nnn(-c2cccc(NC(=O)Nc3ccc(Cl)c(Cl)c3)c2)c1C,Klebsiella pneumoniae,"microbial growth, broth dilution",BAA1705,,MIC,> 64 µg/mL
CC(C)CCCCCCCCCCCCCCc1cc(O)cc(O)c1,Streptococcus pneumoniae,microbial growth,,,IC50,46.3 µM
O=C(N/N=C1\C(=O)N(Cc2ccccc2)c2ccc(Br)cc21)c1cc2ccccc2[nH]1,HT-29,cell growth or viability,,30 µM,inhibition,94.7%
Cc1c(NN=C(C#N)C2=NC(=O)CS2)c(=O)n(-c2ccccc2)n1C,Klebsiella pneumoniae,"microbial growth, well diffusion",,100000 µg/mL,inhibition zone,25 mm
COC(=O)c1cc(-c2cccc(NC(=S)NC3CCCCC3)c2)on1,Klebsiella pneumoniae,"microbial growth, broth dilution",BAA1705,,MIC,> 64 µg/mL
N#Cc1ccc(CN2C(=O)/C(=N\NC(=O)c3cc4ccccc4[nH]3)c3ccccc32)cc1,HT-29,cell growth or viability,,30 µM,inhibition,81.6%
COC(=O)c1cc(-c2cccc(NC(=O)Nc3ccc(F)c(F)c3)c2)on1,Klebsiella pneumoniae,"microbial growth, broth dilution",BAA1705,,MIC,> 64 µg/mL
O=C(N/N=C1\C(=O)N(Cc2ccc(Cl)cc2)c2ccccc21)c1cc2ccccc2[nH]1,HT-29,cell growth or viability,,30 µM,inhibition,93.7%
C1CCNCC1,Cryptosporidium parvum,"parasite growth, imaging",HCT-8,"1 mM, 24 h, intracellular",activity vs control,104%
O=C(N/N=C1\C(=O)N(Cc2ccccc2)c2ccc(F)cc21)c1cc2ccccc2[nH]1,HT-29,cell growth or viability,,,IC50,3.5 µM
COC(=O)c1cc(-c2cccc(NC(=O)Nc3ccc(OC)cc3)c2)on1,Klebsiella pneumoniae,"microbial growth, broth dilution",BAA1705,,MIC,> 64 µg/mL
Cc1ccc(CN2C(=O)/C(=N\NC(=O)c3cc4ccccc4[nH]3)c3ccccc32)cc1,HT-29,cell growth or viability,,,IC50,2.45 µM
COc1c2ccoc2cc2oc(=O)ccc12,RD,"cell growth or viability, WST-1",,48 h,IC50,31.8 µM
